From PubChem
A selection: hits, their analogues and other compounds. The true share with any hit is near 2.3%.
NPY-Y2 PAM-ag = NPY-Y2 potentiators or agonists, primary screen, cell-based | 0.45% of 220,000 active | activation, % at 3.6 µM | cells expressing NPY-Y2, potentiator/agonist read-out; in the data active = activation above about 27%;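 also: cells stimulated with NPY near EC25 plus isoproterenol at EC100; 0% = vehicle plus submaximal agonist and 100% = vehicle plus saturating agonist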
Target sequence (P49146 whole entry, looked up): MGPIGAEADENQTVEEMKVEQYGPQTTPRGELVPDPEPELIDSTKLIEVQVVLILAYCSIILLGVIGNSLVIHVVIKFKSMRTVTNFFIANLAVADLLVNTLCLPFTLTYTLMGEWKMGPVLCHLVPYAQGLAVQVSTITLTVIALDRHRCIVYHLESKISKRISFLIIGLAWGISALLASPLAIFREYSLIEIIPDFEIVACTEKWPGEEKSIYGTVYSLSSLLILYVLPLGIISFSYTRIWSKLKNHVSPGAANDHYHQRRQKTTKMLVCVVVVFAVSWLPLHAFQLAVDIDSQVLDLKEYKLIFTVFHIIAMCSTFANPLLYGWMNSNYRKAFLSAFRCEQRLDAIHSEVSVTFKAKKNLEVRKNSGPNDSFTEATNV
Tb hexokinase = Trypanosoma brucei hexokinase 1 inhibitors, primary screen, biochemical, G6PDH-coupled NADH absorbance, MLSCN library; hexokinase 1 [Trypanosoma brucei]; recombinant TbHK1, G6PDH-coupled NADH A340; inhibition, % at 10 µM; 0.11% of 220,000 active; AID 1430, 2008;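 active = inhibition of 50% or more in the single-dose primary screen; inactive = inhibition below 50%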
m-calpain inh = inhibitors of pig calpain II, primary screen, biochemical, fluorogenic peptide substrate, 1536-well. 0.37% of 220,000 active. AID 1236, 2008. inhibition, % at 16 µM. purified calpain II, 30 min;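 active = inhibition above about 50%, limit read from the data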
NPY-Y1 antag = NPY-Y1 receptor antagonists, primary screen, cell-based; HEK293-CNG Y1 cells, membrane potential fluorescence; NPY at EC95, then isoproterenol; inhibition, % at 3.6 µM; 1% of 200,000 active; AID 1040, 2008;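 active = inhibition above the campaign mean inhibition of all tested compounds plus 3 SD, cut at about 20% in these data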;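 also: 0% = DMSO wells given NPY plus isoproterenol and 100% = isoproterenol alone without NPY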
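material = HEK293 cells with Y1 receptor plus CNG channel | also added = NPY 25 nM then isoproterenol 1 µM plus Ro 20-1724 25 µM | schedule = dye 3 h, compound 60 min room temperature, stimulation 45 min | measured by = membrane potential fluorescence | benchmarks = high control isoproterenol alone, low control NPY with isoproterenol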
NPY1 pot ag = NPY-Y1 receptor potentiators or agonists, primary screen, cell-based. 0.37% of 220,000 active. NPY-Y1 expressing cells, potentiator/agonist activation. Neuropeptide Y receptor type 1 (Homo sapiens), P25929. activation, % at 3.6 µM; in the data active = activation above about 33%, passing the limit was not always enough;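 also: cells stimulated with NPY at EC10 then isoproterenol at EC100; 0% = low agonist plus stimulus and 100% = saturating agonist plus stimulus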
NPY-Y2 antag = NPY-Y2 receptor antagonists, primary screen, cell-based; AID 793, 2007; NPY-Y2 expressing cells, antagonist mode; 0.99% of 140,000 active; inhibition, % at 2.7 µM; Neuropeptide Y receptor type 2 (Homo sapiens), P49146; in the data active = inhibition above about 17%;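 also: 0% = vehicle with agonist challenge and 100% = reference antagonist with challenge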
NPY-Y2 pot conf = NPY-Y2 potentiators or agonists, confirmation, cell-based; activation, % at 3.6 µM; AID 1539, 2009; cell-based NPY-Y2 potentiator/agonist assay; shares compounds with NPY-Y2 PAM-ag; 20% of 450 active; in the data active = activation above about 33%
NPY-Y1 potentiator = NPY-Y1 potentiators or agonists, counter-screen for NPY-Y2 potentiator project, cell-based, fluorescence; shares compounds with NPY-Y2 PAM-ag; Y1 HEK293-CNG cells, membrane potential fluorescence; activation, % at 3.6 µM; 20% of 450 active; in the data active = activation above about 45%;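 also: cells stimulated with submaximal NPY then isoproterenol with phosphodiesterase inhibitor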
NPY-Y1 agonist 2 = NPY-Y1 direct agonists, selectivity assay for NPY-Y2 potentiator project, cell-based, fluorescence. shares compounds with NPY-Y2 PAM-ag. HEK293 Y1-CNGC, membrane potential fluorescence, agonism. activation, % at 3.6 µM. 37% of 450 active. AID 1702, 2009;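 active = activation above the mean of DMSO-only control wells plus 3 SD, cut at about 18% in these data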;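 also: cells stimulated with 1 µM isoproterenol plus the PDE inhibitor Ro 20-1724; 0% = isoproterenol with DMSO and no NPY and 100% = 40 nM NPY; Y1 agonists lower the membrane potential dye signal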
CNGC inh = CNGC cAMP sensor activity inhibitors, counter-screen for NPY-Y2 potentiator project, cell-based, HEK293-CNG parental, membrane potential fluorescence; isoproterenol cAMP; 32% of 450 active; shares compounds with NPY-Y2 PAM-ag; AID 1703, 2009; inhibition, % at 3.6 µM;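 active = inhibition above the control-well mean plus 3 SD of those wells, cut at about 22% in these data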;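 also: 0% = DMSO with isoproterenol and 100% = DMSO without isoproterenol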
NPY-Y2 ag 2 = NPY-Y2 direct agonists, counter-screen for NPY-Y2 potentiator project, cell-based, fluorescence. shares compounds with NPY-Y2 PAM-ag. HEK293 Y2/CNGC cells, membrane potential fluorescence, agonist mode. activation, % at 3.6 µM. 56% of 450 active. AID 1710, 2009;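 active = activation above the mean of solvent-only control wells plus 3 SD, cut at about 10% in these data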;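 also: cells stimulated by isoproterenol with no NPY added so direct agonism is tested; 0% = DMSO with isoproterenol alone and 100% = NPY at EC100 plus isoproterenol; agonism lowers probe fluorescence through less cAMP and CNG channel opening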
G6PDH counter = Leuconostoc G6PDH inhibition, confirmation, counter-screen for TbHK1 inhibitor project, biochemical, DPI cherry-picked compounds, single concentration | shares compounds with Tb hexokinase | AID 2516, 2010 | purified G6PDH, NADH absorbance, 1 h | 7% of 210 active | inhibition, % at 10 µM;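 active = at least 50% inhibition in the glucose-6-phosphate dehydrogenase coupled counterscreen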
TbHK1 rescreen = TbHK1 inhibitor retest, confirmation, biochemical, DPI cherry-picked primary actives; shares compounds with Tb hexokinase; recombinant TbHK1, G6PDH-coupled NADH A340 absorbance; inhibition, % at 10 µM; 10% of 210 active;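 active = inhibition of at least 50% in both of the two screening runs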;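 also: 0% and 100% set by the maximum and minimum signal control wells on each plate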
Numbers without * were called inactive; x = no result shown.

SMILES	NPY-Y2 PAM-ag	Tb hexokinase	m-calpain inh	NPY-Y1 antag	NPY1 pot ag	NPY-Y2 antag	NPY-Y2 pot conf	NPY-Y1 potentiator	NPY-Y1 agonist 2	CNGC inh	NPY-Y2 ag 2	others
CCc1ccc(N(CC(=O)Nc2nc3ccc(C)cc3s2)S(=O)(=O)c2c(C)noc2C)cc1	31*	-10	-19	1	26	2	28	30	45*	33*	49*
COc1nc(/C=C/N(C)C)c([N+](=O)[O-])c(OC)n1	102*	-55	27	x	28	x	-1	-3	-6	-18	-10
CC(=O)c1ccc(N2CCN(C(=S)Nc3ccc(Oc4ccccc4)cc3)CC2)cc1	39*	-2	-21	-1	12	x	1	-20	-9	-4	11*
Nc1cc(Cl)ccc1C(=O)OCC(=O)N1CCOCC1	-4	-23	-189	x	-3	x	x	x	x	x	x
Clc1cccc(Cl)c1CSc1nnc([C@@H]2CCCN2)o1	-27	-7	-1	x	-23	x	x	x	x	x	x
Cc1ccccc1-n1nc(CSc2nc3ccccc3[nH]2)c(-c2ccccc2)c1N	11	0	9	12	-2	8	x	x	x	x	x
O=C(O)c1ccccc1C(=O)NCCc1c(C(=O)O)[nH]c2ccc(F)cc12	-2	-8	-17	x	-1	x	x	x	x	x	x
O=[N+]([O-])c1cc(Cl)cc(/C=N/Nc2nc3ccccc3s2)c1O	28*	-4	-70	-2	24	x	60*	68*	69*	63*	66*
O=C1CCC(c2ccccc2)=NN1	-16	2	-15	-3	6	x	x	x	x	x	x
O=C(CNCCC1=CCCCC1)Nc1ccc(N2CCCCCC2)cc1	45*	17	13	-3	38	1	39*	45*	37*	38*	46*
O=C(CN(c1cccc(C(F)(F)F)c1)S(=O)(=O)c1ccc(Cl)c([N+](=O)[O-])c1)NCc1ccc(F)cc1	36*	0	-5	-12	39	-3	68*	85*	85*	64*	79*
CC(CN1C(C)CCCC1C)OC(=O)c1ccc(Cl)cc1Cl (configuration not stated)	-15	12	17	6	-9	x	x	x	x	x	x
C=C(C)CN(CC)C(=O)CC1C(=O)NCCN1CC(C)(C)C (configuration not stated)	51*	-6	0	x	17	x	1	11	-1	2	6
COc1ccc(N(CC(=O)Nc2cc(C)ccc2C)S(=O)(=O)c2ccccc2[N+](=O)[O-])c(OC)c1	12	0	-54	-1	1	x	x	x	x	x	x
O=C(Nc1ccc(Br)cc1)c1ccc(F)c(S(=O)(=O)NCc2cccs2)c1	36*	7	31	-3	-11	0	0	-27	-24	-10	-2
CCCCCC(C(=O)O)C(C)CC(=O)NC1CCCCC1 (configuration not stated)	-8	63*	-2	5	-14	5	x	x	x	x	x	G6PDH counter=-20;TbHK1 rescreen=-7
COc1ccc(C(=O)Nc2ccc3cn[nH]c3c2)c(OC)c1	-2	-4	11	1	3	x	x	x	x	x	x
Cc1ccc(N2C(=O)N(CC(=O)C(C)(C)C)c3ccccc3S2(=O)=O)cc1	0	-9	3	3	-4	x	x	x	x	x	x
Oc1ccccc1N=Nc1nc(-c2ccccc2)c(-c2ccccc2)[nH]1	45*	2	-77	-2	48	-9	57*	69*	64*	61*	63*
CN(c1ccccc1)S(=O)(=O)c1cccc(C(=O)Nc2nn[nH]n2)c1	-6	-5	11	x	-6	x	x	x	x	x	x
C=CCn1c(=O)c(C(=O)Nc2ccccc2O)c(O)c2ccccc21	53*	-8	-75	4	16	4	1	-9	-1	2	6
CN(C)S(=O)(=O)c1cccc(NC(=S)NN=C(Cc2ccccc2)Cc2ccccc2)c1	-2	51*	7	6	-13	3	x	x	x	x	x	G6PDH counter=13;TbHK1 rescreen=-4
Oc1ccc(/C=N/NC(=S)NCc2ccco2)cc1	-2	-25	31	3	15	1	x	x	x	x	x
CN(C)c1ccc(/C=C(/NC(=O)c2ccccc2)C(=O)N/N=C/c2ccc([N+](=O)[O-])c(O)c2)cc1	33*	-15	-164	-12	34	-3	34*	38	35*	26*	27*
CCOC(=O)c1c(C)sc2c1N(C(=O)CCl)c1cc(Cl)ccc1S2	38*	-2	8	2	48	2	25	42	34*	4	9
Cc1ccc(N=Nc2ccc(O)c3ncccc23)cc1C	-9	-5	-23	-7	0	x	x	x	x	x	x
Cc1cc(/C=N/NC(=O)Cn2c3ccccc3c(=O)c3ccccc32)c(C)n1-c1ccc(Cl)cc1	31*	-6	-99	-3	30	3	29	32	0	-12	20*
COc1ccc(C(=O)N[C@H](C(=O)N2CCN(c3ccccc3F)CC2)C(C)C)cc1	-7	-1	-18	1	19	x	x	x	x	x	x
CC(SC(=S)N1CCCC1)C(=O)O (configuration not stated)	37*	-3	-30	0	20	x	-3	-7	0	2	13*
